Several values for one entry are separate records, joined by “and”; a condition that tells them apart may be missing. Equal values may be shown once.
Legend:
[1] = Solubility in water by UV-visible spectrophotometry; assay type: physicochemical
HCT116 = assay: MTT cell proliferation inhibition assay; assay type: cell-based; settings: Homo sapiens, HCT-116, 72 h
HeLa = assay: MTT cell proliferation inhibition assay; assay type: cell-based; settings: Homo sapiens, 72 h
Hep G2 = assay: MTT cell proliferation inhibition assay; assay type: cell-based; settings: Homo sapiens, HepG2, 72 h
JEG3 = assay: MTT cell proliferation inhibition assay; assay type: cell-based; settings: Homo sapiens, JEG-3, 72 h
SMMC7721 = assay: MTT cell proliferation inhibition assay; assay type: cell-based; settings: Homo sapiens, SMMC-7721, 72 h
HCT116 tumor = assay: HCT116 xenograft tumor model in BALB/c nude mice; assay type: in vivo; settings: dose 0.036 mmol/kg/d, daily injection for 21 days
Method in brief: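 Nude mice given 5 × 10^5 viable HCT116 cells subcutaneously in the right flank. Daily injections into the left hypogastrium for 21 days. Test compound at 0.006, 0.012 or 0.018 mmol/kg/d. Comparators: 5-FU 0.036 mmol/kg/d and an uncrystallised 3:1 mix (5-FU 0.036 + NCM 0.012 mmol/kg/d), plus blank control. Mice euthanised; tumours weighed and examined by H&E (×100). TGI = (mean control weight − mean treated weight)/mean control weight.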

[2] = Pharmacokinetics after oral administration in rats; assay type: in vivo, Sprague-Dawley rats; settings: 0.06 mmol/kg
Acute toxicity study = assay type: in vivo; settings: for Nd (number of dead animals) / R (%) = Nd/Ni: Ni 10; for LD50: in vivo, acute toxicity
[3] = Sprague-Dawley, rat, plasma, po
[4] = dose 122.2/0.86 (mg/kg)/(mmol/kg)
[5] = dose 133.4/1.03 (mg/kg)/(mmol/kg)
[6] = dose 158.5/1.22 (mg/kg)/(mmol/kg)

## O=c1[nH]cc(F)c(=O)[nH]1 [5-FU, 5-Fluorouracil]
[1]
  solubility at 24 h: 10500 µg/mL and 80000 µM
HCT116
  IC50: 32.5 nM
HeLa
  IC50: 7.96 µM
Hep G2
  IC50: 3.86 µM
JEG3
  IC50: 2180 nM
SMMC7721
  IC50: 18.9 µM
HCT116 tumor
  TGI (tumor growth inhibition): 21.8%
  W̅ average tumor growth weight: 0.65 ± 0.10 g
[2]; [3]
  AUC(0-inf): 5.07 ± 0.104 µM·h
  AUC(0-t): 4.93 ± 0.076 µM·h
  CL/F: 197 mL/min/kg
  Cmax: 7.99 ± 0.375 µM
  Tmax: 20 min
  half-life: 18.1 ± 3.72 min
[2]; oral, SD rats, n = 8
  V1/F: 2.783 ± 0.915 L/kg
  t1/2α: 3.84 ± 0.78 min
Acute toxicity study; [4]
  probit (P + 5): 3.720
  Nd (number of dead animals): 1
  R (%) = Nd/Ni: 10%
Acute toxicity study; [5]
  probit (P + 5): 5.520
  Nd (number of dead animals): 7
  R (%) = Nd/Ni: 70%
Acute toxicity study; [6]
  probit (P + 5): 6.28
  Nd (number of dead animals): 9
  R (%) = Nd/Ni: 90%
Acute toxicity study; LD50 95% confidence interval
  LD50: 380 to 2630 µmol/kg
Acute toxicity study; LD50 (median lethal dose)
  LD50: 1000 µmol/kg

Reference: paper PMC7345411 (ACS Omega, 2020)
